Data on 8 molecules can be found in ChEMBL document CHEMBL1165965, “Synthesis and structure-activity relationships of 1,2,3,4-tetrahydropyrido[2,3-b]pyrazines as potent and selective inhibitors of the anaplastic lymphoma kinase” (Bioorg Med Chem, 2010).

The inhibition is the percentage by which the read-out fell short of the control. The term IC50 denotes the concentration that inhibits the measured activity by half. Read a high IC50 as lower potency.

Assay [1] deals with Serine/threonine-protein kinase SBK1 (Homo sapiens) (UniProt Q52WX2). In words: Inhibition of SBK1 at 1 uM.
For assay [2], the target named is ALK tyrosine kinase receptor (Homo sapiens, UniProt Q9UM73). Nature of the assay: Inhibition of ALK phosphorylation in human Karpas-299 cells by immunoblotting and ELISA. Type of assay: cell-based. An outline of the steps:
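Karpas-299 cells were treated with compound, then lysed in Tris pH 7.5 / 1% Triton X-100 buffer containing phosphatase and protease inhibitors, briefly sonicated and cleared. For immunoblots, SDS–PAGE was probed with phospho-NPM-ALK(Y664) or total ALK antibodies and bands were quantified by ECL. For ELISA, lysates were captured overnight at 4 °C on anti-ALK, detected with anti-phospho-ALK(Y664) plus AP secondary, and read by 4-MeUP fluorescence.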

In assay [3] the target is T1, Ephrin type-B receptor 6 (Homo sapiens) (UniProt O15197).
T1 sequence (whole entry): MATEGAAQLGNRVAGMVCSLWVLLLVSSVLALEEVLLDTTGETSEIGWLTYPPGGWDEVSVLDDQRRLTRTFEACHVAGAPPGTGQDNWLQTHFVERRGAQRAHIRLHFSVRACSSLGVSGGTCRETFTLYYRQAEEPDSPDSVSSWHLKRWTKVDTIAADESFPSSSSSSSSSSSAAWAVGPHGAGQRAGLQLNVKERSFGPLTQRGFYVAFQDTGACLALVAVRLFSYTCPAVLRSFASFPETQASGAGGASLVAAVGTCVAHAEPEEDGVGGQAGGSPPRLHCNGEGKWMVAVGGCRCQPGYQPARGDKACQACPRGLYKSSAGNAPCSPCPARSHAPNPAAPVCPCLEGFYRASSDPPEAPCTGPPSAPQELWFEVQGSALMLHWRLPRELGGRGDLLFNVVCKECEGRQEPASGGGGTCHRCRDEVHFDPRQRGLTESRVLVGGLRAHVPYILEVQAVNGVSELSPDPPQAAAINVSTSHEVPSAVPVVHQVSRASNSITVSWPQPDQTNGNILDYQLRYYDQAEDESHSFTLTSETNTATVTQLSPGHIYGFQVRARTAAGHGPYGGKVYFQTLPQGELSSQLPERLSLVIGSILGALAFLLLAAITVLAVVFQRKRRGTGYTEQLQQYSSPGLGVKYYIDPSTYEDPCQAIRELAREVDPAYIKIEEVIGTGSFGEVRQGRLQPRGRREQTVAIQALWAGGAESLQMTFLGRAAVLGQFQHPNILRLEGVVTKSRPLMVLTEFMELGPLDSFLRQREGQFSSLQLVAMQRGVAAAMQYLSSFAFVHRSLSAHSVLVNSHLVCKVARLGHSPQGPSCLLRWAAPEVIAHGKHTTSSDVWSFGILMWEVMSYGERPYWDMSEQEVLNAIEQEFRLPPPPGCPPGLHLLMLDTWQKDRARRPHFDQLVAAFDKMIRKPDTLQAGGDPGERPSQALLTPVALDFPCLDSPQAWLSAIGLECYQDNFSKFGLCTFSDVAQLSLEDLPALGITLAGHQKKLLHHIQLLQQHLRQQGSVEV
In words: Inhibition of EPHB6 at 1 uM.

ALK tyrosine kinase receptor, sequence (Q9UM73 whole entry): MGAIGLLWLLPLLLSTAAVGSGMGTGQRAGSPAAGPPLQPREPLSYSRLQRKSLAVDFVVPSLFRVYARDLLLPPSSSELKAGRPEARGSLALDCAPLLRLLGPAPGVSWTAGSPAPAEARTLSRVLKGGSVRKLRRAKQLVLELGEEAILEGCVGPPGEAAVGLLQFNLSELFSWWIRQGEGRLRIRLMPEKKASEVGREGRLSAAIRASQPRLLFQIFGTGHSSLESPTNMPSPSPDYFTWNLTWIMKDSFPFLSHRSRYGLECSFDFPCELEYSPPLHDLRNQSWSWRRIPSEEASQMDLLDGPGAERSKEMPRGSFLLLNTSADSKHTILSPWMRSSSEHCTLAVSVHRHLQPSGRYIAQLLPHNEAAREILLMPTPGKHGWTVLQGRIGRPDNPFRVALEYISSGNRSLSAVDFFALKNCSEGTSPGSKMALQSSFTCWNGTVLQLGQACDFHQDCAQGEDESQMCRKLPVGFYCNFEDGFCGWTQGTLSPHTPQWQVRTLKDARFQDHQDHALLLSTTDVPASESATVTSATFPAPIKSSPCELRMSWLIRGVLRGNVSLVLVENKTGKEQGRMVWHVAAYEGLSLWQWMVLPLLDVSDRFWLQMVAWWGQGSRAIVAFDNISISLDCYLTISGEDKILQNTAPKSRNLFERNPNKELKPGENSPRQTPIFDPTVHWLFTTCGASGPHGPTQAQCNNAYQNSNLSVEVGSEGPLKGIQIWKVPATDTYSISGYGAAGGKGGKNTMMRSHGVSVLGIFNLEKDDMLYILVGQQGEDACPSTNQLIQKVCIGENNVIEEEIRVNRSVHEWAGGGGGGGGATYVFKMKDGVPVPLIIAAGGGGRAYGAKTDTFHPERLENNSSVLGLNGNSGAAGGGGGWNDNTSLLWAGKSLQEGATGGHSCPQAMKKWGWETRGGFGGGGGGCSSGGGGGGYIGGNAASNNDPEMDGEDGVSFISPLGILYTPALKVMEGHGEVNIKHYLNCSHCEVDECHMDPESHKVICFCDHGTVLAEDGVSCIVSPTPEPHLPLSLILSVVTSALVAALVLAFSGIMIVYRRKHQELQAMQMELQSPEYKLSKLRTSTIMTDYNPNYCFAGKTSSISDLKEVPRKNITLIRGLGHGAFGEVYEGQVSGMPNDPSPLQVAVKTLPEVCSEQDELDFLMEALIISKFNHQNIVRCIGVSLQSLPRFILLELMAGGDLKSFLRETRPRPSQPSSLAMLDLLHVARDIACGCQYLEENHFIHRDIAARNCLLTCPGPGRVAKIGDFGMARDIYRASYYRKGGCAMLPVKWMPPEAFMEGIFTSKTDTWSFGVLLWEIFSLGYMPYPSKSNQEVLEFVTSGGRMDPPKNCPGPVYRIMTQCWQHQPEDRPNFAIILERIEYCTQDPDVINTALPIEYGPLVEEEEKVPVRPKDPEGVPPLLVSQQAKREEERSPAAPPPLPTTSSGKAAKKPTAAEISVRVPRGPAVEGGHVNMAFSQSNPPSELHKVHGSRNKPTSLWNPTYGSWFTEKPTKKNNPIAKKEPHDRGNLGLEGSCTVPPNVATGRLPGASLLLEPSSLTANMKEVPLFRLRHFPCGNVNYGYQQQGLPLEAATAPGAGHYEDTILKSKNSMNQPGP
Serine/threonine-protein kinase SBK1 (Homo sapiens), sequence (Q52WX2 whole entry): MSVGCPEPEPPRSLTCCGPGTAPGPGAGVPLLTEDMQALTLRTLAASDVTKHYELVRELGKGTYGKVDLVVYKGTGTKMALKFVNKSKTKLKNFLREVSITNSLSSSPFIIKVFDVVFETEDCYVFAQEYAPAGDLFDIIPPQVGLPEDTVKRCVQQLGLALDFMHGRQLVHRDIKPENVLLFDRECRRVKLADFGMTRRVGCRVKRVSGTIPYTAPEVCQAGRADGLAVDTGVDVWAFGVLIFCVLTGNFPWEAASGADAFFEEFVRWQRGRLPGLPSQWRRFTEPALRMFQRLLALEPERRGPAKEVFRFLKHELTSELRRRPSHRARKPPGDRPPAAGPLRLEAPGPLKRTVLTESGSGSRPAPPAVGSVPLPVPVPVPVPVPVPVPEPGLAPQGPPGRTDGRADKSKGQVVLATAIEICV

Regarding `FC(F)(F)c1ccc(Cl)cc1CN1CCNc2ncc(-c3ccnc(N4CCNCC4)c3)cc21`, the inhibition in assay [1] is < 50%; in assay [3] it was 97%. Moreover, it took 0.15 µM to reach half-maximal inhibition in assay [2] (IC50).

Turning to `CN1CCN(c2ccc(-c3cnc4c(c3)N(Cc3cc(Cl)ccc3Cl)CCN4)cn2)CC1`, the inhibition in assay [1] was < 50%; in assay [3], 76%.

On to `COC1CCN(C(=O)c2ccc(-c3cnc4c(c3)N(Cc3cc(Cl)ccc3C(F)(F)F)CCN4)cc2)CC1`, for which the IC50 in assay [2] was 0.45 µM.

As to `CN1CCN(c2ccc(-c3cnc4c(c3)N(Cc3cc(F)ccc3F)CCN4)cn2)CC1`, the values for the inhibition in assay [1] and in assay [3] were < 50% and 68%, respectively. The same molecule showed an IC50 in assay [2] of 0.2 µM.

For `O=C(c1ccc(-c2cnc3c(c2)N(Cc2cc(Cl)ccc2C(F)(F)F)CCN3)cc1)N1CCC(N2CCCC2)CC1`, half-maximal inhibition in assay [2] (IC50) required 0.25 µM. That is a sub-micromolar value.

As for `CN1CCN(c2ccc(-c3cnc4c(c3)N(Cc3c(F)ccc(F)c3Cl)CCN4)cn2)CC1`, the inhibition was < 50% in assay [1] and 95% in assay [3].

As for `CC(=O)N1CCN(c2cc(-c3cnc4c(c3)N(Cc3cc(Cl)ccc3C(F)(F)F)CCN4)ccn2)CC1`, the inhibition is < 50% in assay [1] and 92% in assay [3]. This molecule also registered an IC50 in assay [2] of 0.25 µM.

As to `CN1CCN(c2ccc(-c3cnc4c(c3)N(Cc3cc(Cl)ccc3C(F)(F)F)CCN4)cn2)CC1`, the figures for the inhibition in assay [1] and in assay [3] were < 50% and 89%, respectively.
